# From ChEMBL document CHEMBL1250451, “Mechanistic insights into a Ca2+-dependent family of alpha-mannosidases in a human gut symbiont” (Nat Chem Biol, 2010)
# T1: Alpha-1,2-mannosidase (BT_2199) (Bacteroides thetaiotaomicron, UniProt Q8A5N9)
# T1 sequence (Q8A5N9 whole entry): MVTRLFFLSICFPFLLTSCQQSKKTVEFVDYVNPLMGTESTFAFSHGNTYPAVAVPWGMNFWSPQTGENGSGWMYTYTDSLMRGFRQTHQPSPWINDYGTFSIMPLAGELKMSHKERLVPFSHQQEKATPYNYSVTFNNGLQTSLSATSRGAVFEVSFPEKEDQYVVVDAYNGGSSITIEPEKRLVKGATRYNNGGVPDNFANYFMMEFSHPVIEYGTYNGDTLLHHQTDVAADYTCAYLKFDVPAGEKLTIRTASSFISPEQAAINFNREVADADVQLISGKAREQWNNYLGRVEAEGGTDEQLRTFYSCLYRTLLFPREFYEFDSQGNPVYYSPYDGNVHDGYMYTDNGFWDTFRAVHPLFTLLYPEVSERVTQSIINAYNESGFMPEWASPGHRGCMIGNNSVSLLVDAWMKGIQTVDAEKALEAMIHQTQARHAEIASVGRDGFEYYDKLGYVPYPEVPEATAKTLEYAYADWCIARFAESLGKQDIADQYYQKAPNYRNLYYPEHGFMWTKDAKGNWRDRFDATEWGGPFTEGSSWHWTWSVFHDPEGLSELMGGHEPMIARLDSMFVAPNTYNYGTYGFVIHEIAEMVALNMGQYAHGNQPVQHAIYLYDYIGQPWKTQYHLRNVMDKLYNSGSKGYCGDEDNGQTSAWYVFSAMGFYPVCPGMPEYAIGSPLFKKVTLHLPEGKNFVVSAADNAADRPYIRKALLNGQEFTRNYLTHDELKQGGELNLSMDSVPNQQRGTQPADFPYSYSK
# How the values were obtained:
# Format in all cases: protein assay
# [1] = target: T1, Alpha-1,2-mannosidase (BT_2199); experiment: Inhibition of Bacteroides thetaiotaomicron GH92 alpha-mannosidase 2199 assessed as reduction of mannose release using 4NP-mannopyranoside substrate
# In short: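 Recombinant enzymes expressed in E. coli. Bt3990 was purified by IMAC, anion exchange and size exclusion; Bt2199 by IMAC only. Ki was measured with at least five inhibitor concentrations at a substrate concentration ≪ Km for each enzyme. Ki was taken as the x-axis intercept of a plot of […] against inhibitor concentration.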
# [2] = substrate: O=[N+]([O-])c1ccc(O[C@H]2O[C@H](CO)[C@@H](O)[C@H](O)[C@@H]2O)cc1; experiment: Ratio of Kcat to Km for Bacteroides thetaiotaomicron GH92 alpha-mannosidase GH92 alpha-mannosidase 2629 assessed as mannose release after 16 hrs by HPLC
# [3] = substrate: O=[N+]([O-])c1ccc(O[C@H]2O[C@H](CO)[C@@H](O)[C@H](O)[C@@H]2O)cc1; experiment: Activity of Bacteroides thetaiotaomicron GH92 alpha-mannosidase GH92 alpha-mannosidase 2629 assessed as mannose release after 16 hrs by HPLC
# [4] = substrate: O=[N+]([O-])c1ccc(O[C@H]2O[C@H](CO)[C@@H](O)[C@H](O)[C@@H]2O)cc1; experiment: Activity of Bacteroides thetaiotaomicron GH92 alpha-mannosidase GH92 alpha-mannosidase 1769 assessed as mannose release after 16 hrs by HPLC
# [5] = substrate: O=[N+]([O-])c1ccc(O[C@H]2O[C@H](CO)[C@@H](O)[C@H](O)[C@@H]2O)cc1; experiment: Ratio of Kcat to Km for Bacteroides thetaiotaomicron GH92 alpha-mannosidase GH92 alpha-mannosidase 1769 assessed as mannose release after 16 hrs by HPLC
# [6] = substrate: O=[N+]([O-])c1ccc(O[C@H]2O[C@H](CO)[C@@H](O)[C@H](O)[C@@H]2O)cc1; experiment: Activity of Bacteroides thetaiotaomicron GH92 alpha-mannosidase GH92 alpha-mannosidase 2111 assessed as mannose release after 16 hrs by HPLC
# [7] = substrate: O=[N+]([O-])c1ccc(O[C@H]2O[C@H](CO)[C@@H](O)[C@H](O)[C@@H]2O)cc1; experiment: Ratio of Kcat to Km for Bacteroides thetaiotaomicron GH92 alpha-mannosidase GH92 alpha-mannosidase 2111 assessed as mannose release after 16 hrs by HPLC
# [8] = substrate: O=[N+]([O-])c1ccc(O[C@H]2O[C@H](CO)[C@@H](O)[C@H](O)[C@@H]2O)cc1; experiment: Ratio of Kcat to Km for Bacteroides thetaiotaomicron GH92 alpha-mannosidase GH92 alpha-mannosidase 3527 assessed as mannose release after 16 hrs by HPLC
# [9] = substrate: O=[N+]([O-])c1ccc(O[C@H]2O[C@H](CO)[C@@H](O)[C@H](O)[C@@H]2O)cc1; experiment: Activity of Bacteroides thetaiotaomicron GH92 alpha-mannosidase GH92 alpha-mannosidase 3527 assessed as mannose release after 16 hrs by HPLC
# [10] = substrate: O=[N+]([O-])c1ccc(O[C@H]2O[C@H](CO)[C@@H](O)[C@H](O)[C@@H]2O)cc1; experiment: Ratio of Kcat to Km for Bacteroides thetaiotaomicron GH92 alpha-mannosidase GH92 alpha-mannosidase 3773 assessed as mannose release after 16 hrs by HPLC
# [11] = substrate: O=[N+]([O-])c1ccc(O[C@H]2O[C@H](CO)[C@@H](O)[C@H](O)[C@@H]2O)cc1; experiment: Activity of Bacteroides thetaiotaomicron GH92 alpha-mannosidase GH92 alpha-mannosidase 3773 assessed as mannose release after 16 hrs by HPLC
molecule,measurement,setting,value
O=C1N[C@@H]2[C@@H](O)[C@@H](O)[C@H](O)[C@@H](CO)N2C1=O [KIFUNENSINE],Ki,[1],230 µM
"Alpha-1,2-mannosidase (BT_2629) (Bacteroides thetaiotaomicron), Q8A4H0 (protein) MKTHFSFKHLLFLGGAVLYSLQSSAVKNPVDYVSTLIGTQSKFELSTGNTYPATALPWGMNFWTPQTGKMGDGWAYTYDADKIRGFKQTHQPSPWMNDYGQFAIMPITGGLVFDQDRRASWFSHKAEVAKPYYYKVYLADHDVTTELAPTERAVMFRFTYPETKNAYVIVDAFDKGSYVKVIPEENKIIGYSTKNSGGVPENFKNYFVIQFDKPFTFVSTVFENNILPNETEAKGNHTGAVIGFATKKGEIVHARVASSFISPEQAELNLKELGKNSFDQLVANGREIWNREMSKIEIEDDNIDNLRTFYSCLYRSMLFPRSFYEIDAKGQVMHYSPYNGEVRPGYMFTDTGFWDTFRCLFPFLNLMYPSMNQKMQEGLVNTYKESGFLPEWASPGHRDCMVGNNSASVVADAYIKGLRGYDIETLWEALKHGANAHLRGTASGRLGYESYNQLGYVANNIGIGQNVARTLEYAYNDWAIYTLGKKLGKPENEIDIYKKHALNYKNVYHPERKLMVGKDNKGVFNPNFDAVDWSGEFCEGNSWHWSFCVFHDPQGLINLMGGKKEFNAMMDSVFVISGKLGMESRGMIHEMREMQVMNMGQYAHGNQPIQHMVYLYNYSSEPWKAQYWIREIMNKLYTAGPDGYCGDEDNGQTSAWYVFSALGFYPVCPGTDEYIIGTPLFKSAKLHLENGKTITIKADNNQLDNRYIKEMKVNGKSQTRNFLTHDQLIKGANIQFQMSPVPNKQRGTTEKDVPYSLSFE",kcat/Km,[2],Not Active
same,Km,[3],Not Active
same,kcat,[3],Not Active
"Alpha-1,2-mannosidase (BT_1769) (Bacteroides thetaiotaomicron), Q8A6V7 (protein) MKLTHILASAAIISTLSACNGSLQTADRTPVDYVNPYIGNISHLLVPTFPTIQLPNSMLRVYPERADYTSELLKGLPLIVTNHRERSAFNFSPYQGEKLRPVITYNYDNEHITPYSFDVELDDNRMKAEYALSHQSAIYRITYEADKPAYLIVNSRNGSIHANENFISGRQQLNDNTNVYVYIEAQEKPISAGILENGTIETSKDNAEGANACAAWRFADGTTTVNLRYGISFISEEQAEKNLHRELKDYNIKALAEAGRQIWNETLGRIQVEGGTEDDKTVFYSSFYRTFERPICMSEGGRYFSAFDGKVHEDNGTPFYTDDWIWDTYRAAHPLRTLIDQQKEEDIIASYLRMAEQMGNMWMPTFPEVTGDTRRMNSNHAVATVADALAKGLKVDTAKAYEACRKGIEEKTLAPWSGAPAGWLDNFYRENGYIPALRVDEPENDPNVHPFEKRQPVAVTLGTSYDQWCLSRIAQALNKKEEAEYYLKCSYNYRNLYNKETAFFHPKDKEGQWIEPFDYRFPGGMGAREYYGENNGWVYRWDVPHNVADLISLMGGNEQFIANLDRTFTEPLGRSKYAFYAKLPDHTGNVGQFSMANEPSLHVPYLYNYAGQPWKTQKRIRQMLKTWFRNDLMGIPGDEDGGGMTSFVVFSSLGFYPVTPGLPAYTIGSPLFTDAKIRLSNGAVFEIEAKNASTDNKYIQSATLNGKEWNKSWFSHDDLMSGGKLVLVMGNKPNKTWASGAEDVPPSLEIK",Km,[4],Not Active
same,kcat,[4],Not Active
same,kcat/Km,[5],Not Active
"Alpha-1,2-mannosidase (BT_2111) (Bacteroides thetaiotaomicron), Q8A5X5 (protein) MKRIPLSLFTFLFLLSGLCAAPTKTVWQIGEKNHSASELALSPDKYKEFLANDFGWEDRFYIIGLSSPQKDFPYVLPGPADHWGGTSYTAGIRTHVLNILFGMKEVPETDSWKLIIDLLDTHHELPALFKITINGKSWKYALPKGSGKSIDGDYSQIKPHTIEIPLNSGVIRKGSNSIALTSLEGSWILFDDIRLMGPDNAELNEVNKSVYLRDVKAADFQTTSPVAQPLLVDIEHLSGHPLLEVKVDGKKILEQRLEKGRYILEAPMPVVKSPKTSHYIISADGAILDKGMIRRAPHNTITLADYIDTRMGTAHSRWMIAPGTWMPFSMVKLSPDNQDSGWQSGYDPSFESIGTFSHIHEWTMAGLGIMPANGPLKTEIGSQSSLVKDANSYRSAIDKTSEETKVGYYKVDLTDYQIKAELTATSRCGFQRYTYPQDKDARVMIDLKIPSEYDYQIVEGSVKQTGARRIEGFSKQLSKNVWSADADQNYTIYFVIEFNKDIKKFGGWHDHTLWETDTMTAHYPQRFGCYAEFDTTDHPEVMVRSGISYVDMAGASNNLSNEITEPFGWNFEAVHKHQSDSWNNILNRVRIYSNDYREKVRFYTNLYRAFCRNTFSDADRRWVDAAGNIQKLDDPDAVALGCDAFWNTFWNLNQVWNLIAPEWSSRWVKSQLAMYDANGWLAKGPSGMKYIPVMVGEHEIPLLVSTYQMGIRNYDAEKMFRAIVKMQTTPAQRVANGFAGNRDLETYLQHQYVPADKGRFSNTLEYSYDDWTVSQLAKALGKEEYYRTFSNRGNWWKNAINPATGYAQMRYSNGEWEKNFDPFKSGANHHYVEGNAWQLTFFVPQNVPALTEIIGKELFIDRLSWGFKASEPWRYNAPGDQYWDFPVVQGNQQSMHFAFLFNWAGQPWQTQRWSRSIIDRYYGFDTSNAYLGDEDQGQMSAWFVMAALGLFQTDGGCNAEPVYELGSPLFEKIKIDLGKHFGRGKQFIIKASNTSRENKYIQSAKLNGKKLNSFKFPAKELLKGGTLELEMGDRPNKNWGIK",Km,[6],Not Active
same,kcat,[6],Not Active
same,kcat/Km,[7],Not Active
"Alpha-1,2-mannosidase (BT_3527) (Bacteroides thetaiotaomicron), Q8A1Y1 (protein) MKKLALLAFTLFSAWNMDAKTITGPVDYVSPLVGTQSKHALSTGNTYPAIALPWGMNFWVPQTGKMGDGWAYTYDADKIRGFKQTHQPSPWINDYGQFSIMPITGKAVFDQDQRASWFSHKAETATPYYYKVYLADHDVVTEIAPTERAAAFRFTFPENDHSYVVVDAFDNGSFVKVIPSENKIIGYTTKNSGGVPANFKNYFVLEFDKPFTYTAAVANGNIDTNKLEANDKHAGALIGFKTRKGEQVNVRVASSFISPEQAELNLKELGKDNIDQIAAKGRKVWNDVLGRIEVEDDDIDHLRTFYSCLYRSVLFPRSFYEIDAKGDIVHYSPYNGEVLPGYMFTDTGFWDTFRCLFPFLNLMYPSMNMKMQEGLVNTYKESGFLPEWASPGHRGCMVGNNSASVVADAYLKGLKGYDIETLWEAVKHGANAVHPQVSSTGRLGYDYYNKLGYVPYNVGINENAARTLEYAYNDWCIYQLGKALNKPKKEIEIFAKRAMNYKNLYDPEHKLMRGKNEDGKFQSPFNPLKWGDAFTEGNSWHYTWSVFHDPQGLIDLMGGKDGFNQMMDSVFILPPVFDDSYYGGVIHEIREMQIMNMGNYAHGNQPIQHMLYMYNYSGQPWKAQHWIREVMDKLYTPAPDGYCGDEDNGQTSAWYVFSAMGFYPVCPGTDEYILGTPYFKQMKLHLENGKTVTISAPNNGDDKRYISSMTLNGKDHTKNYVTHEDLMNGASITFKMDSKPNEQRGTKETDFPYSFSNEFKKKK",kcat/Km,[8],Not Active
same,Km,[9],Not Active
same,kcat,[9],Not Active
"Alpha-1,2-mannosidase, putative (BT_3773) (Bacteroides thetaiotaomicron), Q8A193 (protein) MNAFKLLMAASCFLGLATSGVAKQDYSKSEGLLQYVDPYIGSGFHGHVFVGTSVPYGMVQLGPNNIHKGWDWCSGYHYSDSILIGFSHTHLSGTGCTDLGDILIMPLNEIRTPRGNQDDIRDGYASKYSHDNEIARPEYYSLILDRYNIKAELTATDRVGFHRYTYPEGKPVSILIDLREGNGSNAYDSYIRKVDDYTVEGYRYVRGWSPSRKVYFVLKSDQKIEKFTAYDDNTPKLWDQLKVESVKSVLTFGNVKEVKIKVAISSVSCDNAAMNLQAELSHWDFDKVVKMSSDRWNKQLDKMTVESDDEAAKRVFYTAHYHTMIAPTLYCDVNGEYRGMNDMIYTDPKKANYTTLSLWDTYRALNPLMTIIQPEMVDNVINSMLSIYRQQDKLPIWPLMSGETNCMPGYSSVPVIADAYLKGFTGFDAEEALTAMKATATYEGQNGVPYVMAKGYIPADKIHEATSIAMEYAVDDWGIAAMAQKMGKTADYETFSKRAHYYKNYFDSSIHFIRPKLEDGSWRTPYDPARSIHGVGDFCEGNGWQYTFFAPQDPYGLISLFGGDKPFTSKLDSFFTNNDSMGEGASSDITGLIGQYAHGNEPSHHIAYLYTYAGEQWKTAEKVRFIMSDFYTDQPDGIIGNEDCGQMSAWYLLSAMGFYQVNPSDGVFAFGSPRFKKIEVKVRGGKVFTVEAPNNSKDNIYIQKVYLNGKPYHKSYITYDDIINGSTLKFEMGKKPAKNFGKASANRPIVLNK",kcat/Km,[10],Not Active
same,Km,[11],Not Active
same,kcat,[11],Not Active
